Type in all cases: functional
The subject of experiment [1] is Heligmosomoides polygyrus. The experiment is described as follows: Anthelmintic activity against mice, infected with parasite Nematospiroides dubius, at a dose of 125(ppm in feed). The method, boiled down:
(§1)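 Compound was given in feed ad libitum from 24 h postinfection for 18 days, four mice per group. On day 19, N. dubius were counted in the duodenum and H. nana in the ileum. Result is % reduction of mean worm burden vs untreated control; ≤25% was recorded as 0.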

In experiment [2] the test system is Heligmosomoides polygyrus. Put plainly: Anthelmintic activity against mice, infected with parasite Nematospiroides dubius, at a dose of 62(ppm in feed). The method, boiled down: as §1
For experiment [3], the system named is Rodentolepis nana. The experiment is described as follows: The compound was tested for anthelmintic activity against mice, infected with parasite Hymenolepis nana at a dose of 125(ppm in feed). The method, boiled down:
as §1

For experiment [4], the system named is Rodentolepis nana. Put plainly: The compound was tested for anthelmintic activity against mice, infected with parasite Hymenolepis nana at a dose of 62(ppm in feed). The method, boiled down:
as §1

Experiment [5] relates to Heligmosomoides polygyrus. Put plainly: Anthelmintic activity against mice, infected with parasite Nematospiroides dubius, at a dose of 250(ppm in feed). The method in brief: as §1
In experiment [6] the test system is Rodentolepis nana. Put plainly: Anthelmintic activity against mice infected with parasite Hymenolepis nana at a dose of 125 ppm (in feed). The method in brief: as §1
Experiment [7] has as its system Rodentolepis nana. The experiment is described as follows: The compound was tested for anthelmintic activity against mice, infected with parasite Hymenolepis nana at a dose of 250(ppm in feed). The method in brief: as §1
Experiment [8] deals with Heligmosomoides polygyrus. The experiment is described as follows: Anthelmintic activity against mice, infected with parasite Nematospiroides dubius, at a dose of 125 (ppm in feed). The method in brief: as §1
The test system of experiment [9] is Heligmosomoides polygyrus. Put plainly: Anthelmintic activity against mice, infected with parasite Nematospiroides dubius, at a dose of 250 pm in feed). The method in brief:
as §1

For experiment [10], the system named is Ovis aries. The experiment is described as follows: Anthelmintic activity against sheep, infected with Ostertagia circumcincta, at a dose of 30 mg/kg. The method, boiled down: (§2)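 Merino ewes and wethers (12-15 months, 25-35 kg) received L3 intraruminally on day 0. Susceptible strains: H. contortus 6000, O. circumcincta 8000, T. colubriformis 8000. Benzimidazole-resistant strains: 8000, 9000, 9000. Animals were allocated by day-27 fecal egg count (n = 4-7) and given a single intraruminal dose in 0.5% carboxymethylcellulose saline. Adult worms in abomasum and small intestine were counted on day 35. Result is mean % reduction vs untreated controls.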

Experiment [11] relates to Ovis aries. Put plainly: Anthelmintic activity against sheep, infected with Trichostrongylus colubriformis, at a dose of 30 mg/kg. The method, boiled down: as §2
Experiment [12] relates to Ovis aries. The experiment is described as follows: Anthelmintic activity against sheep, infected with Haemonchus contortus, at a dose of 30 mg/kg. The method, boiled down: as §2
In experiment [13] the test system is Heligmosomoides polygyrus. Put plainly: Anthelmintic activity against mice, infected with parasite Nematospiroides dubius, at a dose of 31(ppm in feed). The method, boiled down:
as §1

Experiment [14] has as its system Rodentolepis nana. The experiment is described as follows: The compound was tested for anthelmintic activity against mice, infected with parasite Hymenolepis nana at a dose of 31(ppm in feed). The method, boiled down: as §1
For experiment [15], the system named is Heligmosomoides polygyrus. The experiment is described as follows: Anthelmintic activity against mice infected with parasite Nematospiroides dubius, at a dose of 62(ppm in feed). The method, boiled down: as §1
Experiment [16] has as its system Rodentolepis nana. The experiment is described as follows: Anthelmintic activity against mice infected with parasite Hymenolepis nana at a dose of 62(ppm in feed). The method in brief:
as §1

Experiment [17] deals with Heligmosomoides polygyrus. The experiment is described as follows: Anthelmintic activity against mice, infected with parasite Nematospiroides dubius, at a dose of 500(ppm in feed). The method in brief:
as §1

The test system of experiment [18] is Rodentolepis nana. Put plainly: The compound was tested for anthelmintic activity against mice, infected with parasite Hymenolepis nana at a dose of 500(ppm in feed). The method, boiled down: as §1
In experiment [19] the test system is Ovis aries. Put plainly: Anthelmintic activity against sheep, infected with Trichostrongylus colubriformis, at a dose of 20 mg/kg. The method, boiled down:
as §2

Experiment [20] concerns Ascaris suum. The experiment is described as follows: Effect on incorporation of [32Pi] by isolated Ascaris suum mitochondria at a concentration of 0 uM. The method in brief: (§3)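 Body-wall muscle mitochondria from adult A. suum (4-5 mg protein) were preincubated for 5 min at 30 °C, pH 7.4, with inhibitor in 170 mM mannitol, 50 mM sucrose, 10 mM 32Pi-phosphate, 1 mM MgCl2, 0.4 mM ADP and 0.1 unit hexokinase. Reaction was started with 10 mM malate and stopped after 15 min with perchloric acid. 32P-organic phosphate and succinate were measured in extracts; duplicate runs.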

Experiment [21] deals with Ascaris suum. The experiment is described as follows: Effect on incorporation of [32Pi] by isolated Ascaris suum mitochondria at a concentration of 10 uM. The method, boiled down:
as §3

Experiment [22] deals with Ascaris suum. The experiment is described as follows: Effect on succinate formation by isolated Ascaris suum mitochondria at a concentration of 25 uM. The method, boiled down:
as §3

The subject of experiment [23] is Ovis aries. Put plainly: Anthelmintic activity against sheep, infected with Haemonchus contortus, at a dose of 20 mg/kg. The method in brief:
as §2

The test system of experiment [24] is Ascaris suum. The experiment is described as follows: Effect on succinate formation by isolated Ascaris suum mitochondria at a concentration of 3 uM. The method, boiled down:
as §3

In experiment [25] the test system is Ascaris suum. The experiment is described as follows: Effect on succinate formation by isolated Ascaris suum mitochondria at a concentration of 10 uM. The method, boiled down: as §3
Experiment [26] has as its system Ascaris suum. Put plainly: Effect on succinate formation by isolated Ascaris suum mitochondria at a concentration of 50 uM. The method in brief: as §3
Experiment [27] concerns Ascaris suum. The experiment is described as follows: Effect on incorporation of [32Pi] by isolated Ascaris suum mitochondria at a concentration of 50 uM. The method in brief:
as §3

Experiment [28] relates to Ovis aries. The experiment is described as follows: Anthelmintic activity against sheep, infected with Ostertagia circumcincta, at a dose of 20 mg/kg. The method, boiled down:
as §2

Experiment [29] has as its system Ascaris suum. The experiment is described as follows: Effect on succinate formation by isolated Ascaris suum mitochondria at a concentration of 0 uM. The method, boiled down:
as §3

Experiment [30] deals with Ascaris suum. Put plainly: Effect on incorporation of [32Pi] by isolated Ascaris suum mitochondria at a concentration of 25 uM. The method, boiled down: as §3
For experiment [31], the system named is Ascaris suum. The experiment is described as follows: Effect on incorporation of [32Pi] by isolated Ascaris suum mitochondria at a concentration of 3 uM. The method in brief: as §3
The test system of experiment [32] is Rodentolepis nana. The experiment is described as follows: The compound was tested for anthelmintic activity against mice, infected with parasite Hymenolepis nana at a dose of 875(ppm in feed). The method, boiled down: as §1
The subject of experiment [33] is Heligmosomoides polygyrus. Put plainly: Anthelmintic activity against mice, infected with parasite Nematospiroides dubius, at a dose of 875(ppm in feed). The method in brief: as §1
In experiment [34] the test system is Rodentolepis nana. The experiment is described as follows: The compound was tested for anthelmintic activity against mice, infected with parasite Hymenolepis nana at a dose of 31 p.p.m. in feed. The method in brief:
as §1

Experiment [35] relates to Heligmosomoides polygyrus. Put plainly: Anthelmintic activity against mice, infected with parasite Nematospiroides dubius, at a dose of 31 p.p.m. in feed. The method in brief: as §1
Experiment [36] concerns Rodentolepis nana. The experiment is described as follows: The compound was tested for anthelmintic activity against mice, infected with parasite Hymenolepis nana at a dose of 125 p.p.m. in feed. The method, boiled down:
as §1

Experiment [37] relates to Heligmosomoides polygyrus. The experiment is described as follows: Anthelmintic activity against mice, infected with parasite Nematospiroides dubius, at a dose of 125 ppm in feed. The method, boiled down:
as §1

Experiment [38] has as its system Heligmosomoides polygyrus. The experiment is described as follows: Anthelmintic activity against mice, infected with parasite Nematospiroides dubius, at a dose of 1000(ppm in feed). The method in brief: as §1
Experiment [39] has as its system Rodentolepis nana. The experiment is described as follows: The compound was tested for anthelmintic activity against mice, infected with parasite Hymenolepis nana at a dose of 1000(ppm in feed). The method, boiled down:
as §1

`N#C/C(C(=O)Nc1ccc(C(F)(F)F)cc1)=C(/O)c1ccc(Br)cc1`: the Reduction in [1] came to 99%; in experiment [2] it was 45%; in experiment [3] it was 100%; in experiment [4] it was 92%.
Regarding `N#C/C(C(=O)Nc1ccc(Sc2ccc(Cl)cc2)cc1)=C(/O)c1ccc(C(F)(F)F)cc1`, the Reduction was 94% in [5], 0% in experiment [6], 33% in [7] and 0% in experiment [8].
For the compound `N#C/C(C(=O)Nc1ccc([N+](=O)[O-])cc1)=C(/O)c1ccc(C(F)(F)F)cc1`, the Reduction is 0% in experiment [6], 100% in [7], 100% in experiment [9] and 50% in experiment [8].
Take `N#C/C(C(=O)Nc1ccc(C(F)(F)F)cc1)=C(/O)Cc1ccc(C(F)(F)F)cc1`: the Reduction in experiment [5] came out at 90%; in [6], 0%; in experiment [7] it was 0%; in [10], 0%; in experiment [11], 0%; in experiment [12], 78%. Further, the Reduction in experiment [8] is 35%.
Take `N#C/C(C(=O)Nc1ccc(OC(F)(F)F)cc1)=C(/O)c1ccc(OC(F)(F)F)cc1`: the Reduction in experiment [13] came out at 39%; in experiment [14], 0%; in [15], 100%; in experiment [16], 56%.
As to `N#C/C(C(=O)Nc1ccc(F)cc1)=C(/O)c1ccc(C(F)(F)F)cc1`, the Reduction in experiment [6] was found to be 0%; in experiment [2], 0%; in experiment [16] it was 0%; in experiment [8] it was 100%.
Regarding `N#C/C(C(=O)Nc1ccc(Oc2ccc(Cl)cc2)c(Cl)c1)=C(/O)c1ccc(C(F)(F)F)cc1`, the Reduction was determined as 100% in experiment [17]; 0% in [6]; 83% in [18]; 0% in experiment [10]; 0% in experiment [11]; 0% in experiment [12]. For the same compound, the Reduction in experiment [8] turned out to be 0%.
`N#C/C(C(=O)c1ccc(C(F)(F)F)cc1)=C(/S)Nc1ccc(C(F)(F)F)cc1`: the Reduction in experiment [5] was determined as 100%; in experiment [6], 0%; in experiment [7] it was 90%; in [8] it was 0%.
In the case of `N#C/C(C(=O)Nc1ccc(C(F)(F)F)cc1)=C(/O)c1ccc(C(F)(F)F)cc1`, the Reduction in [19] came to 0%; in [13] it was 76%; in [14] it was 0%; in experiment [23] it was 100%; in experiment [15], 100%; in [28] it was 66%. Also, the Reduction stood at 0% in [10], 0% in experiment [16], 0% in [11] and 100% in experiment [12]. Besides, the EC in [20] was 0.39 uM 15min-1 mg-1; in experiment [21] it was 0.28 uM 15min-1 mg-1; in experiment [22] it was 0.86 uM 15min-1 mg-1; in [24], 0.63 uM 15min-1 mg-1; in experiment [25], 0.75 uM 15min-1 mg-1; in experiment [26], 1.17 uM 15min-1 mg-1. Also, the EC worked out at 0.05 uM 15min-1 mg-1 in experiment [27], 0.48 uM 15min-1 mg-1 in experiment [29], 0.15 uM 15min-1 mg-1 in [30] and 0.35 uM 15min-1 mg-1 in [31].
As for `N#C/C(C(=O)Nc1ccc(C(F)(F)F)cc1)=C(/O)c1ccccc1`, the Reduction in [32] and in [33] was 0% in each case.
As for `COC(=O)Nc1nc2cc([S+]([O-])c3ccccc3)ccc2[nH]1` (stereo not drawn) [OXFENDAZOLE], the Reduction in [34] is on record as 0%; in experiment [35], 100%; in experiment [36], 100%; in [37], 100%.
For the compound `N#C/C(C(=O)Nc1ccccc1)=C(/O)c1ccc(C(F)(F)F)cc1`, the Reduction is 32% in [17] and 100% in [18].
For `N#C/C(C(=O)Nc1ccccc1)=C(/O)c1ccccc1`, the Reduction in experiment [38] and in experiment [39] was 0% each time.

The record behind these values is ChEMBL document CHEMBL1125798, “Synthesis and biological activity of a series of diaryl-substituted alpha-cyano-beta-hydroxypropenamides, a new class of anthelmintic agents” (1991).
